Laboratory results reported in ChEMBL document CHEMBL5678799 (Biochem J, 2009).

Key:
Homo sapiens = species on record: Homo sapiens; experiment: Inhibition of choline kinase (unknown origin) assessed as remaining activity at 10 uM using choline as substrate incubated for 30 mins in presence of ATP by Kinase Glo assay relative to control
Summary of the method: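 Choline kinase assayed with 1 mM choline, 1 μM ATP in 25 mM glycine/NaOH pH 8.5, 67 mM KCl, 5 mM MgCl2, 1 mM DTT, 30 min at room temperature. Stopped with Kinase-Glo Plus, luminescence read after 10 min. Activity relative to control, triplicate.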

[1] = target: MAP/microtubule affinity-regulating kinase 3 (Homo sapiens) (UniProt P27448); experiment: (§1) Inhibition of recombinant human N-terminal His6-tagged MARK3 (2 to 729 residues) expressed in baculovirus infected Sf21 cells assessed as remaining activity at 1 uM using CHKtide as substrate incubated for 30 mins in presence of [gamma-33P]ATP by filter binding method relative to control
mTORC2 (Homo sapiens) [2] = target: T1, mTORC2 (Homo sapiens) (UniProt P42345+Q6R327+Q9BVC4+Q9BPZ7); settings: HEK293, dose 30-1000 nM, time 30.0 min
mTORC1 (Homo sapiens) = mTORC1 (Homo sapiens) (UniProt P42345+Q8N122+Q9BVC4); settings: HEK293, dose 30.0 nM, time 30.0 min
[3] = target: Inhibitor of nuclear factor kappa-B kinase subunit beta (Homo sapiens) (UniProt O14920); experiment: as §1, with “His6-tagged IKKbeta (1” for “His6-tagged MARK3 (2”, “to 736” for “to 729”, “at 10” for “at 1”, “using LDDRHDSGLDSMKDEEY” for “using CHKtide”
Summary of the method: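 Profiling-centre panel assay performed robotically at 21 °C for 30 min, linear with time and enzyme. […] Values are percent of compound-free control activity, the mean of triplicates ± S.D.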

[4] = target: Tyrosine-protein kinase SYK (Homo sapiens) (UniProt P43405); experiment: Inhibition of recombinant human N-terminal His6-tagged SYK (1 to 635 residues) expressed in baculovirus infected Sf21 cells assessed as remaining activity at 1 uM using Poly (Glu,Tyr) as substrate incubated for 30 mins in presence of [gamma-33P]ATP by filter binding assay relative to control
mTORC2 (Homo sapiens) [5] = target: T1, mTORC2 (Homo sapiens); settings: HEK293, dose 30-1000 nM, time 30.0 min; remark: listed apart in the source
[6] = target: Mitogen-activated protein kinase 15 (Homo sapiens) (UniProt Q8TD08); experiment: Inhibition of recombinant human N-terminal His6-tagged ERK8 (2 to 544 residues) expressed in baculovirus infected Sf21 cells assessed as remaining activity at 1 uM using MBP as substrate incubated for 30 mins in presence of [gamma-33P]ATP by filter binding method relative to control
Summary of the method: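 Radiometric kinase panel run robotically at room temperature (21 °C) for 30 min, linear in time and enzyme. […] Activity is expressed as percent of control without compound, from triplicate determinations ± S.D.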

[7] = target: Dual specificity tyrosine-phosphorylation-regulated kinase 1A (Homo sapiens) (UniProt Q13627); experiment: Inhibition of recombinant human N-terminal GST-tagged DYRK1A (1 to 502 residues) expressed in Escherichia coli assessed as remaining activity at 10 uM using KKISGRLSPIMTEQ as substrate incubated for 30 mins in presence of [gamma-33P]ATP by filter binding method relative to control
Summary of the method: (§2)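 Run robotically for 30 min at 21 °C under linear conditions. Compound at 1 or 10 µM. Percentage activity remaining versus control without compound, triplicate mean ± S.D.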

[8] = target: Serine/threonine-protein kinase Nek6 (Homo sapiens) (UniProt Q9HC98); experiment: Inhibition of recombinant human His6-tagged NEK6 (8 to 313 residues) expressed in baculovirus infected Sf21 cells assessed as remaining activity at 10 uM using FLAKSFGSPNRAYKK as substrate incubated for 30 mins in presence of [gamma-33P]ATP by filter binding method relative to control; summary of the method: as §2
[9] = target: Mitogen-activated protein kinase 8 (Homo sapiens) (UniProt P45983); experiment: Inhibition of recombinant human His6-tagged JNK1alpha1 (1 to 384 residues) expressed in baculovirus infected Sf21 cells assessed as remaining activity at 1 uM using ATF2 as substrate incubated for 30 mins in presence of [gamma-33P]ATP by filter binding method relative to control
Summary of the method: (§3)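 Robotic radiometric panel assay, 30 min at room temperature (21 °C), with 10 mM magnesium acetate. […] Compound at 1 or 10 µM. Residual activity expressed relative to compound-free control; triplicate average ± S.D.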

mTORC2 (Homo sapiens) [10] = target: T1, mTORC2 (Homo sapiens); settings: HEK293, dose 30-1000 nM, time 30.0 min; remark: listed apart in the source
[11] = target: Ribosomal protein S6 kinase alpha-5 (Homo sapiens) (UniProt O75582); experiment: Inhibition of recombinant human His6-tagged MSK1 (2 to 802 residues) expressed in baculovirus infected Sf21 cells assessed as remaining activity at 10 uM using GRPRTSSFAEGKK as substrate incubated for 30 mins in presence of [gamma-33P]ATP by filter binding method relative to control; summary of the method: as §3
[12] = target: Serine/threonine-protein kinase pim-1 (Homo sapiens) (UniProt P11309); experiment: (§4) Inhibition of recombinant human N-terminal His6-tagged PIM1 (2 to 313 residues) expressed in baculovirus infected Sf21 cells assessed as remaining activity at 10 uM using RSRHSSYPAGT as substrate incubated for 30 mins in presence of [gamma-33P]ATP by filter binding method relative to control
Summary of the method: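 Incubations ran robotically for 30 min at room temperature (21 °C) under linear conditions. Results are percent activity remaining versus controls without compound, as the mean of triplicates ± S.D.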

[13] = target: Ribosomal protein S6 kinase alpha-1 (Homo sapiens) (UniProt Q15418); experiment: Inhibition of recombinant human N-terminal His6-tagged RSK1 (1 to 735 residues) expressed in baculovirus infected Sf21 cells assessed as remaining activity at 10 uM using KKLNRTLSVA as substrate incubated for 30 mins in presence of [gamma-33P]ATP by filter binding assay relative to control
[14] = as §4, with “PKBbeta S474D mutant (120” for “PIM1 (2”, “481” for “313”, “crosstide peptide” for “RSRHSSYPAGT”; settings: condition cancer, 0.5 h
Summary of the method: (§5)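 Assays ran 30 min at 21 °C, robotically and in the linear range. Remaining activity is given relative to incubations lacking compound, as the average of triplicate determinations ± S.D.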

[15] = target: Serine/threonine-protein kinase BRSK2 (Homo sapiens) (UniProt Q8IWQ3); experiment: Inhibition of recombinant human N-terminal His6-tagged BRSK2 (2 to 674 residues) expressed in baculovirus infected Sf21 cells assessed as remaining activity at 1 uM using KKLNRTLSFAEPG as substrate incubated for 30 mins in presence of [gamma-33P]ATP by filter binding method relative to control; summary of the method: as §5

## COc1ccc(-c2ccc3c(N4CCOCC4)nc(N4C[C@@H](C)O[C@@H](C)C4)nc3n2)cc1CO [Ku-0063794]
Homo sapiens
  Activity: 102%
[1]
  Activity: 93%
mTORC2 (Homo sapiens) [2]
  inhibition: Dose-Dependent Effect
mTORC1 (Homo sapiens)
  inhibition: 50%
[3]
  Activity: 89%
[4]
  Activity: 88%
mTORC2 (Homo sapiens) [5]
  inhibition: Dose-Dependent Effect
[6]
  Activity: 88%
[7]
  Activity: 80%
[8]
  Activity: 83%
[9]
  Activity: 80%
mTORC2 (Homo sapiens) [10]
  inhibition: Dose-Dependent Effect
[11]
  Activity: 117%
[12]
  Activity: 98%
[13]
  Activity: 86%
[14]
  Activity: 107%
[15]
  Activity: 90%
